Source: ChEMBL document CHEMBL2069282, “Sugar-modified derivatives of cytostatic 7-(het)aryl-7-deazaadenosines: 2'-C-methylribonucleosides, 2'-deoxy-2'-fluoroarabinonucleosides, arabinonucleosides and 2'-deoxyribonucleosides” (Bioorg Med Chem, 2012)

Legend:
[1] = test system: CCRF-CEM; assay: Cytotoxicity against human CCRF-CEM cells incubated for 3 days by XTT assay; type: functional, cell-based; conditions: 72 h
Summary of the method: (§1)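 Cell viability read by a metabolic XTT tetrazolium method after 3-day incubation of cells with compound. Values are from 2–4 independent experiments.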

[2] = test system: HepG2; assay: Cytotoxicity against human HepG2 cells incubated for 3 days by XTT assay; type: functional, cell-based; conditions: HepG2, 72 h; summary of the method: as §1
[3] = test system: HL-60; assay: Cytotoxicity against human HL60 cells incubated for 3 days by XTT assay; type: functional, cell-based; conditions: HL-60, 72 h; summary of the method: as §1
[4] = Toxicity against human HuH7 cells incubated for 3 days by CellTiter 96 AQueous One Solution cell proliferation assay; type: cell-based, Huh-7
[5] = Selectivity index, ratio of CC50 for human HuH7 cells to EC50 for Hepatitis C virus subtype 1a replicons; type: toxicity, cell-based, Huh-7; conditions: read-out: Ratio CC50/EC50
[6] = test system: Hepatitis C virus; assay: Antiviral activity against Hepatitis C virus subtype 1b replicons infected in human HuH7 cells assessed as reduction in viral RNA levels by Rt-PCR; type: functional, organism-based, Hepacivirus hominis; conditions: genotype 1b, Huh-7
[7] = Cytotoxicity against human HeLaS3 cells incubated for 3 days by XTT assay; type: functional, cell-based; conditions: HeLa S3, 72 h; summary of the method: as §1
[8] = Selectivity index, ratio of CC50 for human HuH7 cells to EC50 for Hepatitis C virus subtype 1b replicons; type: toxicity, cell-based, Huh-7; conditions: read-out: Ratio CC50/EC50
[9] = test system: Hepatitis C virus; assay: Antiviral activity against Hepatitis C virus subtype 1a replicons infected in human HuH7 cells assessed as reduction in viral RNA levels by Rt-PCR; type: functional, organism-based, Hepacivirus hominis; conditions: Huh-7
[10] = test system: DU-145; assay: Cytostatic activity against human DU145 cells incubated for 3 days by SRB assay; type: functional; conditions: DU-145, 72 h
[11] = test system: HCT-116; assay: Cytostatic activity against human HCT116 cells incubated for 3 days by SRB assay; type: functional; conditions: HCT-116, 72 h
[12] = test system: NCI-H23; assay: Cytostatic activity against human NCI-H23 cells incubated for 3 days by SRB assay; type: functional; conditions: NCI-H23, 72 h
[13] = Cytostatic activity against human Hs578 cells incubated for 3 days by SRB assay; type: functional; conditions: Hs578, 72 h

| Compound | IC50 [1] [µM] | IC50 [2] [µM] | IC50 [3] [µM] | CC50 at 72 h [4] [µM] | selectivity ratio [5] | EC50 [6] [µM] | IC50 [7] [µM] | selectivity ratio [8] | EC50 [9] [µM] | GI50 [10] [µM] | GI50 [11] [µM] | GI50 [12] [µM] | GI50 [13] [µM] |
| --- | --- | --- | --- | --- | --- | --- | --- | --- | --- | --- | --- | --- | --- |
| Nc1ncnc2c1c(I)cn2[C@@H]1O[C@H](CO)[C@@H](O)[C@@H]1O | 7.02 | 6.12 | 6.44 | 9.97 | < 10 | 1.39 | 3.19 | < 10 | 1.39 |  |  |  |  |
| C[C@@]1(O)[C@H](O)[C@@H](CO)O[C@H]1n1cc(-c2ccc3ccccc3c2)c2c(N)ncnc21 | 3.95 |  | > 10 | 20.1 | < 10 | 5.31 | > 10 | < 10 | 4.91 |  |  |  |  |
| COc1ccc(-c2cn([C@@H]3O[C@H](CO)[C@@H](O)[C@@]3(C)O)c3ncnc(N)c23)cc1 |  |  |  | > 44 | < 10 | 9.44 |  | < 10 | 12 |  |  |  |  |
| C[C@@]1(O)[C@H](O)[C@@H](CO)O[C@H]1n1cc(-c2cc3ccccc3o2)c2c(N)ncnc21 | 7.81 |  | > 10 | 29.4 | < 10 | 6.13 | > 10 | < 10 | 6.15 |  |  |  |  |
| C#Cc1cn([C@@H]2O[C@H](CO)[C@@H](O)[C@@H]2O)c2ncnc(N)c12 | > 10 | 9.86 | > 10 | 17.4 | < 10 | 1.75 | 3.77 | < 10 | 1.54 |  |  |  |  |
| Nc1ncnc2c1c(-c1ccoc1)cn2[C@@H]1O[C@H](CO)[C@@H](O)[C@@H]1F |  |  |  | > 44 | < 10 | 17 |  | < 10 | 37 |  |  |  |  |
| Nc1ncnc2c1c(-c1ccco1)cn2[C@@H]1O[C@H](CO)[C@@H](O)[C@@H]1F |  |  |  | > 44 | < 10 | 12.1 |  | < 10 | 15.7 | 8.52 | > 10 | > 10 | 8.49 |
| Nc1ncnc2c1c(-c1ccoc1)cn2[C@H]1C[C@H](O)[C@@H](CO)O1 |  |  |  | > 44 | < 10 | 5.26 |  | < 10 | 24 |  |  |  |  |
| Nc1ncnc2c1c(-c1cccs1)cn2[C@@H]1O[C@H](CO)[C@@H](O)[C@@H]1F | 7.5 | > 10 | > 10 | 42.9 | < 10 | 4.07 | 5.6 | < 10 | 2.8 |  |  |  |  |
| Nc1ncnc2c1c(-c1ccccc1)cn2[C@@H]1O[C@H](CO)[C@@H](O)[C@@H]1F |  |  |  | > 44 | < 10 | 43.5 |  | < 10 | 26.4 |  |  |  |  |
| C[C@@]1(O)[C@H](O)[C@@H](CO)O[C@H]1n1cc(-c2ccsc2)c2c(N)ncnc21 |  |  |  | > 44 | < 10 | 15.5 |  | < 10 | 36.3 |  |  |  |  |
| Nc1ncnc2c1c(-c1ccoc1)cn2[C@@H]1O[C@H](CO)[C@@H](O)[C@@H]1O | 4.67 | 6.1 | > 10 | > 44 | < 10 | 22.5 | 8.36 | < 10 | 25.2 |  |  |  |  |
| Nc1ncnc2c1c(-c1ccsc1)cn2[C@H]1C[C@H](O)[C@@H](CO)O1 |  |  |  | > 44 | < 10 | 5.91 |  | < 10 | 11.4 |  |  |  |  |
| Nc1ncnc2c1c(-c1ccsc1)cn2[C@@H]1O[C@H](CO)[C@@H](O)[C@@H]1F |  |  |  | 24.4 | < 10 | 10.8 |  | < 10 | 10.9 |  |  |  |  |
| Nc1ncnc2c1c(-c1ccsc1)cn2[C@@H]1O[C@H](CO)[C@@H](O)[C@@H]1O | 3.1 | > 15 | 13 | > 44 | < 10 | 34 | 7.03 | < 10 | 37.8 |  |  |  |  |
| C[C@@]1(O)[C@H](O)[C@@H](CO)O[C@H]1n1cc(-c2cccs2)c2c(N)ncnc21 |  |  |  | 48.1 | < 10 | 14.2 |  | < 10 |  |  |  |  |  |
| C[C@@]1(O)[C@H](O)[C@@H](CO)O[C@H]1n1cc(-c2ccco2)c2c(N)ncnc21 |  |  |  | 49.6 | < 10 | 8.96 |  | < 10 |  | 8.89 | > 10 | 6.08 | 9.05 |
| C[C@@]1(O)[C@H](O)[C@@H](CO)O[C@H]1n1cc(-c2ccccc2)c2c(N)ncnc21 |  |  |  | > 44 | < 10 | 27.1 |  | < 10 | 35.4 |  |  |  |  |
| Nc1ncnc2c1c(-c1cccs1)cn2[C@@H]1O[C@H](CO)[C@@H](O)[C@@H]1O | 4.25 | 12.2 | 13.5 | > 44 | < 10 | 20.6 | 5.38 | < 10 | 35.3 |  |  |  |  |
| Nc1ncnc2c1c(-c1ccco1)cn2[C@@H]1O[C@H](CO)[C@@H](O)[C@@H]1O | 6.64 | 6.62 | > 10 | > 44 | < 10 | 3.02 | 7.62 | < 10 | 3.41 |  |  |  |  |
| Nc1ncnc2c1c(-c1cn[nH]c1)cn2[C@@H]1O[C@H](CO)[C@@H](O)[C@@H]1F | 9.07 |  | > 10 | > 44 | < 10 | 8.45 | > 10 | < 10 | 22.4 |  |  |  |  |
| Nc1ncnc2c1c(-c1ccco1)cn2[C@H]1C[C@H](O)[C@@H](CO)O1 |  |  |  | > 44 | < 10 | 4.16 |  | < 10 | 11.1 |  |  |  |  |
| Nc1ncnc2c1c(-c1cccs1)cn2[C@H]1C[C@H](O)[C@@H](CO)O1 |  |  |  | > 44 | < 10 | 5.16 |  | < 10 | 7.58 |  |  |  |  |
| Nc1ncnc2c1c(-c1ccccc1)cn2[C@@H]1O[C@H](CO)[C@@H](O)[C@@H]1O |  |  |  | > 44 | < 10 | > 44 |  | < 10 | > 44 |  |  |  |  |
| C[C@@]1(O)[C@H](O)[C@@H](CO)O[C@H]1n1cc(-c2cccc3ccccc23)c2c(N)ncnc21 |  |  |  | > 44 | < 10 | 24.1 |  | < 10 | 24.7 |  |  |  |  |
| C[C@@]1(O)[C@H](O)[C@@H](CO)O[C@H]1n1cc(-c2ccoc2)c2c(N)ncnc21 |  |  |  | > 44 | < 10 | 12.3 |  | < 10 | 18.3 |  |  |  |  |
